In BindingDB's records for PubMed 32809817 (Griffith University, 2020) one finds Kd data, which are given here for one compound.

For the assay, the target named is T1, Galectin-8 (Homo sapiens, UniProt O00214).
T1 sequence (O00214 whole entry): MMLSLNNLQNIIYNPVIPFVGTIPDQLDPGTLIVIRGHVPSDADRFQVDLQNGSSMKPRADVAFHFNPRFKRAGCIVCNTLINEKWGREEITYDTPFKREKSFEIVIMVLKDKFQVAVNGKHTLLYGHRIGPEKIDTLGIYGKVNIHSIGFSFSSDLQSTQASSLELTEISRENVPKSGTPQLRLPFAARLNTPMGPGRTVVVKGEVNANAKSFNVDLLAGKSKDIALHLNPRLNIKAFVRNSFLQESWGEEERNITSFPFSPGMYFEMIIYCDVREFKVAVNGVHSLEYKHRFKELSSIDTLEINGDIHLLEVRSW
The assay can be described thus: Binding affinity to N-terminal domain of human galectin-8 (8-154 residues) by ITC assay. The essentials: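 Untagged galectin-8N (residues 8-154) was expressed in bacteria (IPTG induction 4 h, room temperature) and purified on lactosyl-Sepharose at 4 °C. Protein and ligand were in 20 mM Tris pH 7.5, 100 mM NaCl, 4 mM BME, 5% DMSO and degassed. Ligand (0.5 or 1 mM) was titrated into 100 µM protein over 20-25 × 2.5 µl injections, 150 s apart, at 298 K. Blank-corrected data were fitted to an independent-site model for Kd.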

In the case of `OC[C@H]1O[C@@H](O[C@H]2[C@H](O)[C@@H](O)[C@H](O)O[C@@H]2CO)[C@H](O)[C@@H](O)[C@H]1O` [Lactose, anhydrous], the Kd stood at 37.9 µM.
